From ChEMBL document CHEMBL1121917, “Structure--activity relationships in a broad-spectrum anthelmintic series. Acid chloride phenylhydrazones. 1. Aryl substitutions and chloride variations” (1981)

Assays:
[1] = species: Mus musculus; assay: Percent clearance of Nematospiroides dubius from mouse after oral treatment of 7.55 mg/mouse/day; type: functional
How it was run: (§1)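 Mice naturally carrying Syphacia obvelata were experimentally infected with Nematospiroides dubius and Hymenolepis nana, then grouped after a 2-week prepatency. Finely ground compound was suspended in aqueous 0.10% carboxymethylcellulose, 0.04% polysorbate 80 and 0.0042% polyparaben, and 0.1 mL was given orally by cannula once daily for 4 days to five mice. Necropsy followed 2 days later, scoring presence or absence of each parasite. Control clearance was subtracted from the treated clearance.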

[2] = species: Mus musculus; assay: Percent clearance of Hymenolepis nana from mouse after oral treatment of 7.5 mg/mouse/day; type: functional; how it was run: as §1
[3] = species: Mus musculus; assay: Percent clearance of Syphacaia obvelata from mouse after oral treatment of 0.57 mg/mouse/day; type: functional; how it was run: as §1
[4] = species: Mus musculus; assay: Percent clearance of Nematospiroides dubius from mouse after oral treatment of 0.57 mg/mouse/day; type: functional; how it was run: as §1
[5] = system: Ovis aries; assay: Percent reduction in Trichostrongylus eggs per gram, after treatment with 200 mg/kg dose of compound perorally in sheep; type: functional, Egg; settings: route oral
How it was run: (§2)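 Naturally parasitized lambs, dosed orally either with a suspension by stomach tube or with finely ground compound in gelatin capsules by balling gun. Activity was scored by the clinical test method, meaning a significant fall in helminth egg counts after treatment.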

[6] = system: Ovis aries; assay: Percent reduction in Haemonchus eggs per gram, after treatment with 100 mg/kg dose of compound perorally in sheep; type: functional, Egg; settings: route oral
How it was run: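 Naturally parasitized lambs received compound orally, either as the aqueous suspension by stomach tube or as finely ground powder in gelatin capsules by balling gun. Activity was judged by the clinical test method, as a significant decrease in posttreatment helminth egg counts.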

[7] = species: Canis familiaris; assay: Percent reduction in Ancylostoma eggs per gram, after oral treatment of 25 mg/dog dose of compound in a single treatment; type: functional, Canis lupus familiaris, Egg
How it was run: (§3)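 Dogs naturally infected with Toxascaris leonina were experimentally infected with mixed Ancylostoma caninum and Uncinaria stenocephala larvae. Finely ground compound was given orally in gelatin capsules. Fecal egg counts were taken three times before and three times after treatment, and activity was taken as the fall in egg counts.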

[8] = system: Ovis aries; assay: Percent reduction in Oesophagostomum eggs per gram, after treatment with 200 mg/kg dose of compound perorally in sheep; type: functional, Egg; settings: dose 200 mg/kg; route oral
How it was run: (§4)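 Naturally parasitized lambs were dosed orally at the stated mg/kg. Dosing was either as a suspension of finely ground compound by stomach tube, or as ground compound weighed into gelatin capsules and given by balling gun. Activity was scored by the clinical test method: the decrease in posttreatment helminth eggs per gram.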

[9] = species: Mus musculus; assay: Percent clearance of Syphacaia obvelata from mouse after oral treatment of 1.5 mg/mouse/day; type: functional; how it was run: as §1
[10] = system: Ovis aries; assay: Percent reduction in Trichostrongylus eggs per gram, after treatment with 150 mg/kg dose of compound intraperitoneally in sheep; settings: route intraperitoneal
[11] = species: Canis familiaris; assay: Percent reduction in Uncinaria eggs per gram, after oral treatment of 10 mg/dog dose of compound in a double treatment; type: functional, Canis lupus familiaris, Egg
[12] = species: Canis familiaris; assay: Percent reduction in Ancylostoma eggs per gram, after oral treatment of 10 mg/dog dose of compound in a double treatment; type: functional, Canis lupus familiaris, Egg; how it was run: as §3
[13] = species: Canis familiaris; assay: Percent reduction in Uncinaria eggs per gram, after oral treatment of 20 mg/dog dose of compound in a triple treatment; type: functional, Canis lupus familiaris, Egg
[14] = species: Canis familiaris; assay: Percent reduction in Uncinaria eggs per gram, after oral treatment of 25 mg/dog dose of compound in a single treatment; type: functional, Canis lupus familiaris, Egg
[15] = system: Ovis aries; assay: Percent reduction in Haemonchus eggs per gram, after treatment with 200 mg/kg dose of compound perorally in sheep; type: functional, Egg; settings: dose 200 mg/kg; route oral; how it was run: as §4
[16] = system: Ovis aries; assay: Percent reduction in Trichuris eggs per gram, after treatment with 100 mg/kg dose of compound perorally in sheep; type: functional, Egg; settings: route oral; how it was run: as §2
[17] = species: Canis familiaris; assay: Percent reduction in Uncinaria eggs per gram, after oral treatment of 20 mg/dog dose of compound in a single treatment; type: functional, Canis lupus familiaris, Egg
[18] = system: Ovis aries; assay: Percent reduction in Ostertagia eggs per gram, after treatment with 200 mg/kg dose of compound perorally in sheep; type: functional, Egg; settings: route oral; how it was run: as §2
[19] = system: Ovis aries; assay: Percent reduction in Trichostrongylus eggs per gram, after treatment with 100 mg/kg dose of compound perorally in sheep; type: functional, Egg; settings: route oral; how it was run: as §2
[20] = system: Ovis aries; assay: Percent reduction in Strongyloides eggs per gram, after treatment with 100 mg/kg dose of compound perorally in sheep; type: functional, Egg; settings: route oral; how it was run: as §2
[21] = system: Ovis aries; assay: Percent reduction in Oesophagostomum eggs per gram, after treatment with 100 mg/kg dose of compound perorally in sheep; type: functional, Egg; settings: route oral; how it was run: as §4
[22] = species: Canis familiaris; assay: Percent reduction in Ancylostoma eggs per gram, after oral treatment of 20 mg/dog dose of compound in a triple treatment; type: functional, Canis lupus familiaris, Egg; how it was run: as §3
[23] = system: Ovis aries; assay: Percent reduction in Strongyloides eggs per gram, after treatment with 200 mg/kg dose of compound perorally
[24] = system: Ovis aries; assay: Percent reduction in Ostertagia eggs per gram, after treatment with 100 mg/kg dose of compound perorally in sheep; type: functional, Egg; settings: route oral; how it was run: as §4
[25] = species: Mus musculus; assay: Percent clearance of Hymenolepis nana from mouse after oral treatment of 1.5 mg/mouse/day; type: functional; how it was run: as §1
[26] = species: Canis familiaris; assay: Percent reduction in Ancylostoma eggs per gram, after oral treatment of 20 mg/dog dose of compound in a single treatment; type: functional, Canis lupus familiaris, Egg; how it was run: as §3

In the case of `O=[N+]([O-])c1ccc(/C(Cl)=N/Nc2ccccc2)cc1`, the Parasite_Clearance [1] is reported as 0% and the Parasite_Clearance [2] is reported as 0%.

`Cl/C(=N\Nc1ccccc1)c1cc(Cl)cc(Cl)c1` showed a Parasite_Clearance [3] of 25% and a Parasite_Clearance [4] of 0%.

`CCCCOc1ccc(/C(Cl)=N/Nc2ccccc2)cc1` showed a Reduction [5] of 100%, a Reduction [6] of 100% and a Reduction [7] of 100%. For the same molecule, the Reduction [8] was 100%, the Parasite_Clearance [9] was 100% and the Reduction [10] was 0%. It also gave a Reduction [11] of 75%, a Reduction [12] of 92% and a Reduction [13] of 100%. The Reduction [14] was 67%, the Reduction [15] was 100% and the Reduction [16] was 100%. For the same molecule, the Reduction [17] was 86%, the Reduction [18] was 100% and the Reduction [19] was 100%. It also gave a Reduction [20] of 32%, a Reduction [21] of 100% and a Reduction [22] of 0%. For the same molecule, the Reduction [23] was 100%, the Reduction [24] was 100% and the Parasite_Clearance [25] was 100%. The Reduction [26] was 86%.
